{"data": "Experimental data pooled from the literature", "target": "BDNF/NT-3 growth factors receptor (NTRK2, Homo sapiens, UniProt Q16620)", "note": "Protocols differ between the studies behind these lines."}
{"Compound": "O=C(Nc1cccc(F)c1)Nc1cccc(C(=O)Nc2ccc3[nH]ncc3c2)c1", "effect on": "enzyme activity", "mode": "inhibitor", "technique": "FRET", "tested at": "1 µM", "measurement": "inhibition", "value": "19.3%"}
{"Compound": "Cc1cnc(NC2CCOCC2)nc1-n1cnc(C(=O)NC(CN)c2cc(F)cc(Cl)c2)c1 (stereo not drawn)", "effect on": "enzyme activity", "mode": "inhibitor", "technique": "radiometric", "tested at": "1 µM", "measurement": "remaining activity", "value": "110%"}
{"Compound": "O=C(Nc1ccccc1)Nc1cccc(C(=O)Nc2ccc3[nH]ncc3c2)c1", "effect on": "enzyme activity", "mode": "inhibitor", "technique": "FRET", "tested at": "1 µM", "measurement": "inhibition", "value": "12.3%"}
{"Compound": "Cc1cc(-n2nc(Cc3cc(F)cc(C(F)(F)F)c3)nc2C)ccc1C(N)=O", "effect on": "cell-free assay", "technique": "competition with immobilised ligand", "tested at": "1 µM", "measurement": "remaining binding", "value": "98%"}
{"Compound": "O=C(Nc1ccc(Br)cc1)Nc1cccc(C(=O)Nc2ccc3[nH]ncc3c2)c1", "effect on": "enzyme activity", "mode": "inhibitor", "technique": "FRET", "tested at": "1 µM", "measurement": "inhibition", "value": "15.7%"}
{"Compound": "C[C@H](c1ccc(F)cc1)N(Cc1cccc(C(=O)O)c1)C(=O)c1cnc2ccccc2c1", "effect on": "cell-free assay", "technique": "competition with immobilised ligand", "tested at": "1 µM", "measurement": "remaining binding", "value": "100%"}
{"Compound": "CCN(CC)CCNC(=O)c1c(C)[nH]c(/C=C2\\C(=O)Nc3ccc(F)cc32)c1C", "effect on": "cell-free assay", "tested at": "10 µM", "measurement": "inhibition", "value": "100%"}
{"Compound": "O=C(Nc1ccc(I)cc1)Nc1cccc(C(=O)Nc2ccc3[nH]ncc3c2)c1", "effect on": "enzyme activity", "mode": "inhibitor", "technique": "FRET", "tested at": "1 µM", "measurement": "inhibition", "value": "15.9%"}
{"Compound": "c1ccc(N2CCN(Cc3nc4ccccc4[nH]3)CC2)nc1", "effect on": "cell-free assay", "technique": "competition with immobilised ligand", "tested at": "1 µM", "measurement": "remaining binding", "value": "100%"}
{"Compound": "CCCOc1ccc(OC)c(F)c1C(=O)c1ccc(C(=O)N[C@@H]2CNC[C@H]2NC(=O)c2ccc3[nH]ncc3c2)cc1", "effect on": "enzyme activity", "mode": "inhibitor", "tested at": "10 µM", "measurement": "remaining activity", "value": "71%"}
{"Compound": "Cc1ccc(Nc2nccc(N(C)c3ccc4c(C)n(C)nc4c3)n2)cc1S(N)(=O)=O", "effect on": "cell-free assay", "tested at": "0.5 µM", "measurement": "remaining signal", "value": "91.5%"}
{"Compound": "O=C(Nc1cnn(-c2csc(C(=O)NC3COC3)c2)c1)Nc1c(F)cccc1Cl", "effect on": "enzyme activity", "mode": "inhibitor", "tested at": "5 µM", "measurement": "remaining activity", "value": "91.5%"}
{"Compound": "O=C(Nc1ccc2[nH]ncc2c1)c1cccc(NC(=S)Nc2ccc(F)cc2F)c1", "effect on": "enzyme activity", "mode": "inhibitor", "technique": "FRET", "tested at": "1 µM", "measurement": "inhibition", "value": "9.64%"}
{"Compound": "C[C@@H]1CN(c2cc(-c3n[nH]c4ccc(OC5(C)CC5)cc34)ncn2)C[C@H](C)O1", "effect on": "cell-free assay", "technique": "competition with immobilised ligand", "tested at": "0.1 µM", "measurement": "remaining binding", "value": "67%"}
{"Compound": "COc1cc2c(N3CCN(C(=O)Nc4ccc(OC(C)C)cc4)CC3)ncnc2cc1OCCCN1CCCCC1", "effect on": "cell-free assay", "tested at": "0.5 µM", "measurement": "remaining signal", "value": "81.7%"}
{"Compound": "Nc1cnc(N2CCc3cc(S(=O)(=O)Nc4c(F)cc(Cl)cc4F)cc(N4CCCC4=O)c32)nc1", "effect on": "cell-free assay", "technique": "competition with immobilised ligand", "tested at": "1 µM", "measurement": "remaining binding", "value": "100%"}
{"Compound": "CN1CCN(CC(=O)Nc2cccc(C(=O)Nc3ccc4[nH]ncc4c3)c2)CC1", "effect on": "enzyme activity", "mode": "inhibitor", "technique": "FRET", "tested at": "1 µM", "measurement": "inhibition", "value": "13.3%"}
{"Compound": "CC(C)(O)[C@H]1CC[C@H](Nc2ccc3ncc(-c4cccc(C(F)(F)F)c4)n3n2)CC1", "effect on": "enzyme activity", "mode": "inhibitor", "tested at": "1 µM", "measurement": "remaining activity", "value": "7.07%"}
{"Compound": "COc1cc(Cl)c(C(=O)N[C@@H](CN[C@H]2CC[C@@H](N)CC2)Cc2ccc(C#N)cc2)cc1-c1ccc(CN[C@H](C)c2ccc(C)cc2)o1", "effect on": "enzyme activity", "mode": "inhibitor", "tested at": "1 µM", "measurement": "remaining activity", "value": "64%"}
{"Compound": "CCC(=O)N[C@H]1CC[C@@H](C(=O)N(C)c2ccc(-c3nc4ccccc4o3)cc2)C1", "effect on": "cell-free assay", "technique": "competition with immobilised ligand", "tested at": "1 µM", "measurement": "remaining binding", "value": "100%"}
{"Compound": "O=C1NC(=O)c2cc(Nc3ccc(F)cc3)c(Nc3ccc(F)cc3)cc21", "effect on": "cell-free assay", "tested at": "0.5 µM", "measurement": "remaining signal", "value": "91.9%"}
